Published values of several laboratories.
Target: MAP kinase-activated protein kinase 2 (MAPKAPK2, Homo sapiens, UniProt P49137)

FC(F)(F)Oc1cccc(-c2cnc3ccc(-c4ccncc4)nn23)c1  activity vs control (enzyme activity, inhibitor, radiometric; 5 µM): 96%
Cc1cc(NC(=O)c2cccc3cc(-c4cccc5[nH]nc(N)c45)ccc23)ccc1F  activity vs control (enzyme activity, inhibitor; 0.1 µM): 95%
Cc1noc([C@H]2C[C@@H](c3ccc(C(F)(F)F)cc3)CN(C(=O)N3CCS(=O)(=O)C3)C2)n1  remaining binding (cell-free assay, competition with immobilised ligand; 1 µM): 97%
Nc1nc(Nc2ccccc2)sc1C(=O)c1c(F)cccc1F  remaining activity (enzyme activity, inhibitor; 10 µM): 99%
Cc1ccc(Nc2nccc(N(C)c3ccc4c(C)n(C)nc4c3)n2)cc1S(N)(=O)=O  inhibition (enzyme activity, inhibitor; 10 µM): 11%
CC(C)(C)c1nc(-c2cccc(NS(=O)(=O)c3c(F)cccc3F)c2F)c(-c2ccnc(N)n2)s1  remaining activity (enzyme activity, inhibitor, radiometric; 1 µM): 69%
Cc1ccc(NC(=O)c2ccc(CN3CCN(C)CC3)cc2)cc1Nc1nc(-c2cccnc2)cs1  remaining signal (cell-free assay; 0.5 µM): 102%
O=C1CCc2cc(Nc3cc(OC4CCOCC4)c([N+](=O)[O-])cc3Cl)ccc2N1  remaining binding (cell-free assay, competition with immobilised ligand; 1 µM): 99%
O=C(Nc1cnn(-c2csc(C(=O)NC3COC3)c2)c1)Nc1ccccc1Cl  remaining activity (enzyme activity, inhibitor; 5 µM): 97.1%
CN(C)C1CCN(CC#Cc2nn(C3CCCC3)c3nc(NCc4ccccc4)ncc23)C1 (stereo not drawn)  inhibition (enzyme activity, inhibitor, FRET; 10 µM): 0%
O=C(CSc1nc2nccnc2c(=O)n1CCc1ccccc1)Nc1nccs1  inhibition (enzyme activity, inhibitor; 10 µM): 6%
CS(=O)(=O)N1CCCC(NC(=O)[C@H](CCC2CCCCC2)NC(=O)c2ccc(CNc3ncnc4c3nnn4-c3ccccc3)cc2)C1 (stereo partly drawn)  remaining binding (cell-free assay, competition with immobilised ligand; 0.1 µM): 100%
CNC(=O)c1cc(Oc2ccc(NC(=O)Nc3ccc(Cl)c(C(F)(F)F)c3)cc2)ccn1  inhibition (enzyme activity, inhibitor; 0.3 µM): 4%
C=CC(=O)Nc1cc(Nc2nccc(Nc3cc(Cl)c(F)cc3C(C)(C)O)n2)c(OC)cc1N1CC[C@@H](N(C)C)C1  inhibition (enzyme activity, inhibitor; 1 µM): 4%
CCN(CC)CCNC(=O)c1c(C)[nH]c(/C=C2\C(=O)Nc3ccc(F)cc32)c1C  inhibition (enzyme activity, inhibitor; 10 µM): 15%
CNc1cccc2cc(C(=O)Nc3ccc(C(=O)O)cc3)c(=O)[nH]c12  inhibition (enzyme activity, inhibitor; 10 µM): 11%
CC/C(=N\NC(=O)NCc1cccc(O)c1)c1ccc(O)c(C)c1O  inhibition (enzyme activity, inhibitor; 0.1 µM): -0.7%
CN1CC(Oc2cnc(C#N)cc2-c2ccn3nc(NC(=O)C4CC4)cc3c2)C1  inhibition (enzyme activity, inhibitor; 1 µM): -21%
COc1cc(/C=C/C(=O)CC(=O)/C=C/c2ccc(O)c(OC)c2)ccc1O  activity vs control (enzyme activity, inhibitor; 1 µM): 90%
O=C1Nc2ccc(Cl)cc2C1=Cc1cc(Cl)c(O)c(Cl)c1  remaining signal (cell-free assay; 0.5 µM): 100%
COc1cc(Nc2cnc(C#N)c(O[C@H](C)CN(C)C)n2)ncc1-c1cnn(C)c1  remaining activity (enzyme activity, inhibitor, radiometric; 10 µM): 104%
CCc1ccccc1C(=O)Nc1n[nH]c2c(C)c(F)c(C3C(C#N)=C(C)N(C)C(C)=C3C#N)cc12  remaining binding (cell-free assay, competition with immobilised ligand; 1 µM): 100%
CSc1nc(C)c(-c2ccnc(Nc3ccc(N4CCOCC4)cc3)c2)[nH]1  inhibition (enzyme activity, inhibitor; 10 µM): -1.9%
Cn1cc(Cl)c2c(Oc3c(F)cc(Nc4cc(Cl)nc(N)n4)cc3F)ccnc21  remaining binding (cell-free assay, competition with immobilised ligand; 0.1 µM): 100%
O=C1NC(=O)c2cc(Nc3ccc(F)cc3)c(Nc3ccc(F)cc3)cc21  remaining signal (cell-free assay; 0.5 µM): 95.7%
CCS(=O)(=O)c1cc2cc(C[C@](O)(CC(C)(C)c3ccc(F)cc3C(N)=O)C(F)(F)F)[nH]c2cn1  remaining binding (cell-free assay, competition with immobilised ligand; 1 µM): 100%
CC(C)c1ccc(NC(=O)c2cccs2)c(-c2nc3ccccc3[nH]c2=O)c1  activity vs control (enzyme activity, inhibitor; 1 µM): 103%
CC(C)(O)[C@H]1CC[C@H](Nc2ccc3ncc(-c4cccc(C(F)(F)F)c4)n3n2)CC1  remaining activity (enzyme activity, inhibitor; 1 µM): 105%
CCC(=N\O)/C(C)=C/c1ccc(F)cc1  remaining binding (cell-free assay, competition with immobilised ligand; 1 µM): 69%
COc1cc2ncnc(Nc3ccc(Oc4ccccc4)cc3C)c2cc1OC  inhibition (enzyme activity, inhibitor; 1 µM): 4%
Cc1ncc([N+](=O)[O-])n1C(=NO)c1ccccc1C(F)(F)F  inhibition (enzyme activity, inhibitor; 10 µM): 21.4%
c1ccc(N2CCN(Cc3nc4ccccc4[nH]3)CC2)nc1  remaining binding (binding, competition with immobilised ligand; 1 µM): 100%
FC(F)c1nc2ccccc2n1-c1nc(N2CCOCC2)nc(N2CCOCC2)n1  remaining activity (enzyme activity, inhibitor; 10 µM): 91%
